Tests used:
Thymidylate synthase = Thymidylate synthase (Homo sapiens, UniProt P04818); assay: Competitive inhibition of human thymidylate synthase by spectrophotometry
Dihydrofolate reductase = target: T1, Dihydrofolate reductase (Homo sapiens, UniProt P00374); assay: Competitive inhibition of human dihydrofolate reductase by spectrophotometry
T1 sequence (P00374 whole entry): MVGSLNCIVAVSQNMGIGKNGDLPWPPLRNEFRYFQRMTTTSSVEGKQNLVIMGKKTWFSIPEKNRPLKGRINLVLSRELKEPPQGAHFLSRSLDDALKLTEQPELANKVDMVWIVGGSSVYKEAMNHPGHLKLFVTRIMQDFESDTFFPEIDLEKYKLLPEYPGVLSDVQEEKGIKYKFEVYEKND

LOX IMVI = assay: Cytotoxicity against human LOXIMVI cells at 10^-4 M after 48 hrs by SRB assay; type: functional; conditions: read-out: GI
Method in brief: (§1)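 Run in the NCI 60-cell-line screen after a three-line prescreen. Cells got a 48 h drug exposure; viability/growth was estimated with the sulforhodamine B protein assay. Growth inhibition (I%) was recorded at 100, 10, 1, 0.1 and 0.01 micromolar. Percent growth is relative to untreated control cells, and negative values indicate cell kill.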

SNB-19 = assay: Cytotoxicity against human SNB19 cells at 10^-4 M after 48 hrs by SRB assay; type: functional; conditions: SNB-19, 48 h, read-out: GI
Method in brief: (§2)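 Second-stage screen in the 60-cell-line human tumor panel at NCI, over a 5-log range (100, 10, 1, 0.1, 0.01 micromolar). Cells were exposed to drug for 48 h and growth was estimated with a sulforhodamine B protein stain. The value is percent growth inhibition at each concentration.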

SF-295 = assay: Cytotoxicity against human SF295 cells at 10^-4 M after 48 hrs by SRB assay; type: functional; conditions: SF-295, 48 h, read-out: GI; method in brief: as §2
HCT-15 = assay: Cytotoxicity against human HCT15 cells at 10^-4 M after 48 hrs by SRB assay; type: functional; conditions: HCT-15, 48 h, read-out: GI
Method in brief: (§3)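 Run by NCI on its 60-line human tumor cell panel, after a three-cell-line prescreen. Cells were exposed to drug for 48 h over a 5-log range: 100, 10, 1, 0.1 and 0.01 micromolar. Growth was estimated by sulforhodamine B (SRB) protein staining. Percent growth inhibition (I%) was recorded at each concentration relative to untreated control cells.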

HT-29 = assay: Cytotoxicity against human HT-29 cells at 10^-4 M after 48 hrs by SRB assay; type: functional; conditions: HT-29, 48 h, read-out: GI; method in brief: as §3
NCI-H522 = assay: Cytotoxicity against human NCI-H522 cells at 10^-4 M after 48 hrs by SRB assay; type: functional; conditions: NCI-H522, 48 h, read-out: GI; method in brief: as §1
COLO 205 = assay: Cytotoxicity against human COLO205 cells at 10^-4 M after 48 hrs by SRB assay; type: functional; conditions: COLO 205, 48 h, read-out: GI; method in brief: as §3
HOP-92 = assay: Cytotoxicity against human HOP92 cells at 10^-4 M after 48 hrs by SRB assay; type: functional; conditions: HOP-92, 48 h, read-out: GI; method in brief: as §3
NCI-H226 = assay: Cytotoxicity against human NCI-H226 cells at 10^-4 M after 48 hrs by SRB assay; type: functional; conditions: NCI-H226, 48 h, read-out: GI; method in brief: as §1
K562 = assay: Cytotoxicity against human K562 cells at 10^-4 M after 48 hrs by SRB assay; type: functional; conditions: K562, 48 h, read-out: GI; method in brief: as §1
CCRF-CEM = assay: Cytotoxicity against human CCRF-CEM cells at 10^-4 M after 48 hrs by SRB assay; type: functional; conditions: read-out: GI; method in brief: as §3
SF-268 = assay: Cytotoxicity against human SF268 cells assessed as cell growth at 10^-4 M after 48 hrs by alamar blue assay relative to untreated control; type: functional; conditions: SF-268, 48 h, read-out: Activity
Method in brief: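 Three-cell-line prescreen at NCI. Each line was seeded and pre-incubated, then given a single concentration (10^-4 or 10^-5 M) and incubated for 48 h. The end-point was alamar blue. The value is percent growth of treated cells versus untreated control cells, with negative numbers indicating cell kill.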

NCI-H460 = assay: Cytotoxicity against human NCI-H460 cells assessed as cell growth at 10^-4 M after 48 hrs by alamar blue assay relative to untreated control; type: functional; conditions: NCI-H460, 48 h, read-out: Activity
Method in brief: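 Three-cell-line prescreen. Each line was inoculated and preincubated on a microtiter plate, then the agent was added at a single concentration (10^-4 or 10^-5 M) and incubated 48 h. Endpoint was measured with alamar blue, and growth is reported as a percentage of untreated control cells.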

T47D = assay: Cytotoxicity against human T47D cells at 10^-4 M after 48 hrs by SRB assay; type: functional; conditions: read-out: GI; method in brief: as §2
MDA-MB-435 = assay: Cytotoxicity against human MDA-MB-435 cells at 10^-4 M after 48 hrs by SRB assay; type: functional; conditions: MDA-MB-435, 48 h, read-out: GI; method in brief: as §1
MDA-MB-231 = assay: Cytotoxicity against human MDA-MB-231 cells at 10^-4 M after 48 hrs by SRB assay; type: functional; conditions: MDA-MB-231, 48 h, read-out: GI; method in brief: as §1
DU-145 = assay: Cytotoxicity against human DU145 cells at 10^-4 M after 48 hrs by SRB assay; type: functional; conditions: DU-145, 48 h, read-out: GI; method in brief: as §3
PC-3 = assay: Cytotoxicity against human PC3 cells at 10^-4 M after 48 hrs by SRB assay; type: functional; conditions: PC-3, 48 h, read-out: GI; method in brief: as §2
SN12C = assay: Cytotoxicity against human SN12C cells at 10^-4 M after 48 hrs by SRB assay; type: functional; conditions: read-out: GI; method in brief: as §2
786-0 = assay: Cytotoxicity against human 786-0 cells at 10^-4 M after 48 hrs by SRB assay; type: functional; conditions: 786-0, 48 h, read-out: GI; method in brief: as §3
SK-OV-3 = assay: Cytotoxicity against human SKOV3 cells at 10^-4 M after 48 hrs by SRB assay; type: functional; conditions: SK-OV-3, 48 h, read-out: GI; method in brief: as §2
[1] = Cytotoxicity against human OVCAR5 cells at 10^-4 M after 48 hrs by SRB assay; type: functional; conditions: OVCAR-5, 48 h, read-out: GI; method in brief: as §2
OVCAR-3 = assay: Cytotoxicity against human OVCAR3 cells at 10^-4 M after 48 hrs by SRB assay; type: functional; conditions: OVCAR-3, 48 h, read-out: GI; method in brief: as §1
[2] = Cytotoxicity against human UACC257 cells at 10^-4 M after 48 hrs by SRB assay; type: functional; conditions: UACC-257, 48 h, read-out: GI; method in brief: as §2
SK-MEL-28 = assay: Cytotoxicity against human SK-MEL-28 cells at 10^-4 M after 48 hrs by SRB assay; type: functional; conditions: SK-MEL-28, 48 h, read-out: GI; method in brief: as §2
KM12 = assay: Cytotoxicity against human KM12 cells at 10^-4 M after 48 hrs by SRB assay; type: functional; conditions: KM12, 48 h, read-out: GI; method in brief: as §1
NCI-H322M = assay: Cytotoxicity against human NCI-H322M cells at 10^-4 M after 48 hrs by SRB assay; type: functional; conditions: read-out: GI; method in brief: as §1
SK-MEL-2 = assay: Cytotoxicity against human SK-MEL-2 cells at 10^-4 M after 48 hrs by SRB assay; type: functional; conditions: SK-MEL-2, 48 h, read-out: GI; method in brief: as §2
Malme-3M = assay: Cytotoxicity against human MALME-3M cells at 10^-4 M after 48 hrs by SRB assay; type: functional; conditions: read-out: GI; method in brief: as §1

Row | Structure (SMILES) | Ki (Dihydrofolate reductase) | inhibition of growth at 100 µM (LOX IMVI) | inhibition of growth at 100 µM (SNB-19) | inhibition of growth at 100 µM (SF-295) | inhibition of growth at 100 µM (HCT-15) | inhibition of growth at 100 µM (HT-29) | inhibition of growth at 100 µM (NCI-H522) | inhibition of growth at 100 µM (COLO 205) | inhibition of growth at 100 µM (HOP-92) | growth at 100 µM (SF-268) | growth at 100 µM (NCI-H460) | inhibition of growth at 100 µM (T47D) | inhibition of growth at 100 µM (MDA-MB-435) | inhibition of growth at 100 µM (MDA-MB-231) | inhibition of growth at 100 µM (DU-145) | inhibition of growth at 100 µM (PC-3) | inhibition of growth at 100 µM (SN12C) | inhibition of growth at 100 µM (786-0) | inhibition of growth at 100 µM (SK-OV-3) | inhibition of growth at 100 µM [1] | also measured
1 | C#CCN(Cc1nc2cc(C(F)(F)F)ccc2nc1-c1ccccc1)c1ccc(F)c(F)c1 | 8 µM | 77% | 52% | 74% | 82% | 70% | 85% | 75% | 63% | 95% | 18% | 61% | 81% | 90% | 78% | 78% | 75% | 44% | < 40% | < 40% | Ki (Thymidylate synthase): 3.56 µM; inhibition of growth at 100 µM (NCI-H226): 51%; inhibition of growth at 100 µM (K562): 78%; inhibition of growth at 100 µM (CCRF-CEM): 98%; inhibition of growth at 100 µM (OVCAR-3): 116%; inhibition of growth at 100 µM [2]: 146%; inhibition of growth at 100 µM (SK-MEL-28): < 40%
2 | CCN(Cc1nc2cc(C(F)(F)F)ccc2nc1-c1ccccc1)c1ccc(OC)c(OC)c1 | 4 µM | 200% | 148% | 181% | 171% | 97% | 164% | 92% | 184% | 0% | 0% | 120% | 183% | 174% | 173% | 185% | 189% | 191% | 83% | 152% | inhibition of growth at 100 µM (KM12): 153%; inhibition of growth at 100 µM (NCI-H322M): 96%; inhibition of growth at 100 µM (NCI-H226): 179%; inhibition of growth at 100 µM (K562): 160%; inhibition of growth at 100 µM (CCRF-CEM): 146%; inhibition of growth at 100 µM (OVCAR-3): 194%; inhibition of growth at 100 µM [2]: 192%; inhibition of growth at 100 µM (SK-MEL-28): 112%; inhibition of growth at 100 µM (SK-MEL-2): 172%
3 | C#CCN(Cc1nc2cc(C(F)(F)F)ccc2nc1-c1ccccc1)c1ccc(C)cc1 | 6 µM | 178% | 163% | 150% | 181% | 200% | 134% | 177% | 93% | 89% | 17% | 172% | 149% | 163% | 40% | 58% | 135% | 184% | 191% | 200% | Ki (Thymidylate synthase): 0.51 µM; inhibition of growth at 100 µM (Malme-3M): 160%; inhibition of growth at 100 µM (KM12): 161%; inhibition of growth at 100 µM (NCI-H322M): 180%; inhibition of growth at 100 µM (NCI-H226): 145%; inhibition of growth at 100 µM (CCRF-CEM): < 40%; inhibition of growth at 100 µM (OVCAR-3): 164%; inhibition of growth at 100 µM [2]: 110%; inhibition of growth at 100 µM (SK-MEL-28): 200%; inhibition of growth at 100 µM (SK-MEL-2): 136%
4 | C#CCN(Cc1nc2cc(C(F)(F)F)ccc2nc1-c1ccccc1)c1ccc(F)cc1 | 8 µM | 101% | 84% | 68% | 97% | 80% | 93% | 126% | 106% | 90% | 6% | 90% | 87% | 129% | 82% | 92% | 102% | 132% | 93% | 56% | Ki (Thymidylate synthase): 2.38 µM; inhibition of growth at 100 µM (Malme-3M): 129%; inhibition of growth at 100 µM (KM12): 124%; inhibition of growth at 100 µM (NCI-H322M): 123%; inhibition of growth at 100 µM (NCI-H226): 71%; inhibition of growth at 100 µM (K562): 89%; inhibition of growth at 100 µM (CCRF-CEM): 94%; inhibition of growth at 100 µM (OVCAR-3): 94%; inhibition of growth at 100 µM [2]: 119%; inhibition of growth at 100 µM (SK-MEL-28): 71%
5 | C#CCN(Cc1nc2cc(C(F)(F)F)ccc2nc1-c1ccccc1)c1ccc(OC(F)(F)F)cc1 | 4 µM | 102% | < 40% | 49% | 47% | 77% | 125% | 73% | 109% | 21% | 7% | 70% | 86% | 81% | 75% | 77% | 83% | 46% | < 40% | < 40% | inhibition of growth at 100 µM (Malme-3M): < 40%; inhibition of growth at 100 µM (KM12): 112%; inhibition of growth at 100 µM (NCI-H322M): 79%; inhibition of growth at 100 µM (K562): 78%; inhibition of growth at 100 µM (OVCAR-3): 88%; inhibition of growth at 100 µM [2]: 44%; inhibition of growth at 100 µM (SK-MEL-28): < 40%; inhibition of growth at 100 µM (SK-MEL-2): < 40%

Reference: ChEMBL document CHEMBL3120154, “2-[N-Alkyl(R-phenyl)-aminomethyl]-3-phenyl-7-trifluoromethylquinoxalines as anticancer agents inhibitors of folate enzymes” (Eur J Med Chem, 2014)
